# ChEMBL document CHEMBL3872252, “New bithiazolyl hydrazones: Novel synthesis, characterization and antitubercular evaluation” (Bioorg Med Chem Lett, 2017)
# What was measured:
# [1] = Antitubercular activity against Mycobacterium tuberculosis H37Ra ATCC 25177 dormant stage infected in human THP1 cells measured on day 12 by nitrate reductase assay; format: functional, THP-1; conditions: ATCC 25177, 288 h
# [2] = Antitubercular activity against Mycobacterium tuberculosis H37Ra ATCC 25177 active stage infected in human THP1 cells measured on day 8 by nitrate reductase assay; format: functional, THP-1; conditions: ATCC 25177, 192 h
# [3] = Antitubercular activity against Mycobacterium tuberculosis H37Ra ATCC 25177 active stage measured on day 8 by XTT reduction menadione based two-fold dilution assay; format: functional; conditions: ATCC 25177, 192 h
# How it was run: (§1)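 M. tuberculosis H37Ra ATCC 25177 was exposed to 0.7–100 μg/mL in two-fold steps (0.7, 1.5, 3.1 … 100). Active stage was read after 8 days and dormant stage after 12 days of incubation. Inhibition was read by XTT reduction menadione assay (XRMA), absorbance 470 nm. MIC90 is the concentration giving ≥90% inhibition (µg/mL).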
# [4] = Antitubercular activity against Mycobacterium tuberculosis H37Ra ATCC 25177 dormant stage measured on day 12 by XTT reduction menadione based two-fold dilution assay; format: functional; conditions: ATCC 25177, 288 h; how it was run: as §1
# [5] = Antitubercular activity against Mycobacterium bovis BCG ATCC 35743 active stage measured on day 8 by nitrate reductase based two-fold dilution assay; format: functional, Mycobacterium bovis BCG str. ATCC 35743; conditions: Mycobacterium tuberculosis variant bovis BCG, ATCC 35743, 192 h
# [6] = Antitubercular activity against Mycobacterium bovis BCG ATCC 35743 dormant stage measured on day 12 by nitrate reductase based two-fold dilution assay; format: functional, Mycobacterium bovis BCG str. ATCC 35743; conditions: Mycobacterium tuberculosis variant bovis BCG, ATCC 35743, 288 h
# [7] = Cytotoxicity against human THP1 cells by MTT assay; format: toxicity, cell-based, THP-1
# [8] = Cytotoxicity against human MCF7 cells by MTT assay; format: toxicity, cell-based
# [9] = Cytotoxicity against human HCT116 cells by MTT assay; format: toxicity, cell-based, HCT-116
# [10] = Selectivity index, ratio of GI50 for human HCT116 cells to MIC90 for Mycobacterium tuberculosis H37Ra ATCC 25177 active stage; format: toxicity, cell-based, HCT-116; conditions: read-out: Selectivity Index
# How it was run: (§2)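 Cytotoxicity was measured on human MCF-7, HCT116 and THP-1 cells by MTT assay, with paclitaxel as reference. GI50 is the concentration inhibiting 50% of cell growth. The selectivity index is GI50 for the given cell line divided by MIC90 for the given mycobacterial strain and stage.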
# [11] = Selectivity index, ratio of GI50 for human HCT116 cells to MIC90 for Mycobacterium tuberculosis H37Ra ATCC 25177 dormant stage; format: toxicity, cell-based, HCT-116; conditions: read-out: Selectivity Index
# How it was run: (§3)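 Cytotoxicity was measured on human MCF-7, HCT116 and THP-1 cells by MTT assay, with paclitaxel as reference. The selectivity index is GI50 for the given cell line divided by MIC90 for the given mycobacterial strain and stage.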
# [12] = Selectivity index, ratio of GI50 for human HCT116 cells to MIC90 for Mycobacterium bovis BCG ATCC 35743 active stage; format: toxicity, cell-based, HCT-116; conditions: read-out: Selectivity Index; how it was run: as §2
# [13] = Selectivity index, ratio of GI50 for human HCT116 cells to MIC90 for Mycobacterium bovis BCG ATCC 35743 dormant stage; format: toxicity, cell-based, HCT-116; conditions: read-out: Selectivity Index; how it was run: as §3
# [14] = Selectivity index, ratio of GI50 for human THP1 cells to MIC90 for Mycobacterium tuberculosis H37Ra ATCC 25177 dormant stage; format: toxicity, cell-based, THP-1; conditions: read-out: Selectivity Index; how it was run: as §3
# Escherichia coli [15] = assay: Antibacterial activity against Escherichia coli; format: functional
# Pseudomonas aeruginosa [16] = assay: Antibacterial activity against Pseudomonas aeruginosa; format: functional
# Staphylococcus aureus [17] = assay: Antibacterial activity against Staphylococcus aureus; format: functional
# Bacillus subtilis [18] = assay: Antibacterial activity against Bacillus subtilis; format: functional
# Escherichia coli [19] = assay: Growth inhibition of Escherichia coli at 30 ug/ml; format: functional; conditions: read-out: GI
# Escherichia coli [20] = assay: Growth inhibition of Escherichia coli at 10 ug/ml; format: functional; conditions: read-out: GI
# Escherichia coli [21] = assay: Growth inhibition of Escherichia coli at 3 ug/ml; format: functional; conditions: read-out: GI
# How it was run: (§4)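 Screened against Gram-negative E. coli and P. aeruginosa and Gram-positive S. aureus and B. subtilis. Compound was tested at 3 µg/ml, and the read-out is percent growth inhibition.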
# Pseudomonas aeruginosa [22] = assay: Growth inhibition of Pseudomonas aeruginosa at 30 ug/ml; format: functional; conditions: read-out: GI
# Pseudomonas aeruginosa [23] = assay: Growth inhibition of Pseudomonas aeruginosa at 10 ug/ml; format: functional; conditions: read-out: GI
# Pseudomonas aeruginosa [24] = assay: Growth inhibition of Pseudomonas aeruginosa at 3 ug/ml; format: functional; conditions: read-out: GI; how it was run: as §4
# Staphylococcus aureus [25] = assay: Growth inhibition of Staphylococcus aureus at 30 ug/ml; format: functional; conditions: read-out: GI
# Staphylococcus aureus [26] = assay: Growth inhibition of Staphylococcus aureus at 10 ug/ml; format: functional; conditions: read-out: GI
# Staphylococcus aureus [27] = assay: Growth inhibition of Staphylococcus aureus at 3 ug/ml; format: functional; conditions: read-out: GI; how it was run: as §4
# Bacillus subtilis [28] = assay: Growth inhibition of Bacillus subtilis at 30 ug/ml; format: functional; conditions: read-out: GI
# Bacillus subtilis [29] = assay: Growth inhibition of Bacillus subtilis at 10 ug/ml; format: functional; conditions: read-out: GI
# Bacillus subtilis [30] = assay: Growth inhibition of Bacillus subtilis at 3 ug/ml; format: functional; conditions: read-out: GI; how it was run: as §4
compound,measurement,setting,value
C/C(=N\Nc1nc(-c2ccc(Br)cc2)cs1)c1sc(-c2ccccc2)nc1C,MIC90,[1],> 100 µg/mL
same,MIC90,[2],> 100 µg/mL
same,IC50,[3],0.18 µg/mL
same,MIC90,[3],> 100 µg/mL
same,IC50,[4],0.14 µg/mL
same,MIC90,[4],57.7 µg/mL
same,IC50,[5],> 100 µg/mL
same,MIC90,[5],> 100 µg/mL
same,IC50,[6],> 100 µg/mL
same,MIC90,[6],> 100 µg/mL
same,GI50,[7]; THP1 cells,48.9 µg/mL
same,GI90,[7]; thp-1,> 100 µg/mL
same,GI50,[8]; MCF7 cells,26.3 µg/mL
same,GI90,[8]; mcf7,> 100 µg/mL
same,GI50,[9]; HCT116 cells,55.6 µg/mL
same,GI90,[9]; hct-116,> 100 µg/mL
same,selectivity ratio,[10],1
same,selectivity ratio,[11],1
same,selectivity ratio,[12],1
same,selectivity ratio,[13],1
same,selectivity ratio,[14],1
same,IC50,Escherichia coli [15],0.475 µg/mL
same,MIC,Escherichia coli [15],1.14 µg/mL
same,IC50,Pseudomonas aeruginosa [16],0.416 µg/mL
same,MIC,Pseudomonas aeruginosa [16],1.05 µg/mL
same,IC50,Staphylococcus aureus [17],0.453 µg/mL
same,MIC,Staphylococcus aureus [17],1.84 µg/mL
same,IC50,Bacillus subtilis [18],0.526 µg/mL
same,MIC,Bacillus subtilis [18],1.95 µg/mL
same,inhibition of growth at 30 µg/mL,Escherichia coli [19],96.7%
same,inhibition of growth at 10 µg/mL,Escherichia coli [20],94.4%
same,inhibition of growth at 3 µg/mL,Escherichia coli [21],93%
same,inhibition of growth at 30 µg/mL,Pseudomonas aeruginosa [22],98.4%
same,inhibition of growth at 10 µg/mL,Pseudomonas aeruginosa [23],95.8%
same,inhibition of growth at 3 µg/mL,Pseudomonas aeruginosa [24],94.3%
same,inhibition of growth at 30 µg/mL,Staphylococcus aureus [25],96.8%
same,inhibition of growth at 10 µg/mL,Staphylococcus aureus [26],94.3%
same,inhibition of growth at 3 µg/mL,Staphylococcus aureus [27],92.8%
same,inhibition of growth at 30 µg/mL,Bacillus subtilis [28],96.5%
same,inhibition of growth at 10 µg/mL,Bacillus subtilis [29],93.8%
same,inhibition of growth at 3 µg/mL,Bacillus subtilis [30],92.3%
CC1(C)S[C@@H]2[C@H](NC(=O)[C@H](N)c3ccccc3)C(=O)N2[C@H]1C(=O)O [AMPICILLIN],MIC,Escherichia coli [15],1.46 µg/mL
same,MIC,Pseudomonas aeruginosa [16],4.36 µg/mL
same,MIC,Staphylococcus aureus [17],1 µg/mL
same,MIC,Bacillus subtilis [18],10.3 µg/mL
NC[C@H]1O[C@H](O[C@H]2[C@H](O)[C@@H](O[C@H]3O[C@H](CO)[C@@H](O)[C@H](N)[C@H]3O)[C@H](N)C[C@@H]2N)[C@H](O)[C@@H](O)[C@@H]1O [KANAMYCIN],MIC,Escherichia coli [15],1.62 µg/mL
same,MIC,Pseudomonas aeruginosa [16],0.49 µg/mL
same,MIC,Staphylococcus aureus [17],> 30 µg/mL
same,MIC,Bacillus subtilis [18],1.35 µg/mL
